TRPC6 inhibitor – blocks the mouse TRPC6 cation channel. Q61143. HEK293-TRPC6, membrane potential dye, ACh-evoked depolarization; active compounds read low. B-score at 10 µM. 310,000 tested, 1.1% active. AID 2553;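 active means B-score under library mean minus 3 SD, initial fluorescence not abnormally high, positive integrated signal ratio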;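 further: B-score derived from integrated fluorescence ratio over the kinetic read; more negative B-score means stronger inhibition of depolarization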
Target sequence (Q61143 whole entry, looked up): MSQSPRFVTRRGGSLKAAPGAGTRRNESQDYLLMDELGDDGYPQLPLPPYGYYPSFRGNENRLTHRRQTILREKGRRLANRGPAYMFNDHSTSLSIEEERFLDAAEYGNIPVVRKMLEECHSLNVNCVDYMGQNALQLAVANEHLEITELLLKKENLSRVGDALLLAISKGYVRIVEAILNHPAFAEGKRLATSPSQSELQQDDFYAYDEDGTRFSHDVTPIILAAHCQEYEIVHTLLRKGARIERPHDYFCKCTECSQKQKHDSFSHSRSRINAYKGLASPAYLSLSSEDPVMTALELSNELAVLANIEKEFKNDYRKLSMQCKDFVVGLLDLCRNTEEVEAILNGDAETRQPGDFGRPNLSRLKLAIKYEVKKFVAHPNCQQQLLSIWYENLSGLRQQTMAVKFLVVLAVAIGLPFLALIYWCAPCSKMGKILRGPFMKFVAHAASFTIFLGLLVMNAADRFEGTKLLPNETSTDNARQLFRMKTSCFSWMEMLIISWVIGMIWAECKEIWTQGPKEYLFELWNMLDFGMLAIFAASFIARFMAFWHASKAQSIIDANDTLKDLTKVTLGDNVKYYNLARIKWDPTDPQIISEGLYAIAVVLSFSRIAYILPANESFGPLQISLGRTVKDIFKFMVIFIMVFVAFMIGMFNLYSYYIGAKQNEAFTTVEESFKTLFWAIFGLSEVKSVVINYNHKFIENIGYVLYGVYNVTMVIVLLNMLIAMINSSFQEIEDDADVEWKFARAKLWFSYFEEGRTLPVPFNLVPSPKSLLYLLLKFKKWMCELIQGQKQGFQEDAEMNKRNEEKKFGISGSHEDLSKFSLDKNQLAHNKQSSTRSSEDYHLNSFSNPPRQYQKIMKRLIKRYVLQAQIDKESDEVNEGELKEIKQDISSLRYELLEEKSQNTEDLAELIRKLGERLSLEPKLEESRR
TRPC6 activator – activates the mouse TRPC6 cation channel; HEK293-TRPC6 membrane potential dye fluorescence; active compounds read high; B-score at 10 µM; 310,000 tested, 0.13% active; AID 2550;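 active means B-score of the integrated fluorescence ratio above library mean plus 3 SD, and starting fluorescence ratio within library mean plus 5 SD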;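 further: higher score means more depolarization so channel activation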
TRPC4 inh – blocks the mouse TRPC4 cation channel. Q9QUQ5. HEK293 TRPC4beta/mu-opioid, DAMGO-evoked Fluo4 calcium flux; active compounds read low. B-score at 10 µM. 300,000 tested, 0.39% active;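 active means B-score over 3 SD under the library average, no early fluorescence shift, positive overall ratio signal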
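Test system – stable TRPC4beta/mu-opioid receptor HEK293 cells · Probe or stimulus – DAMGO, a submaximal dose followed by a maximal one · Dosing – one concentration per compound · Signal – Fluo4 calcium fluorescence by kinetic imaging, 5 s 1 Hz baseline · Evaluation – per-well B score of integrated baseline-normalized Fluo4 ratio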
TRPC4 PAM – TRPC4 (mouse) allosteric potentiation. HEK293 TRPC4beta/mu-opioid, DAMGO EC20, Fluo-4 Ca2+ flux; active compounds read high. B-score at 10 µM. Q9QUQ5. 310,000 tested, 0.42% active;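 active means B-score of calcium response area above 5 SD of library B-scores, with initial fluorescence ratio within 5 SD of library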;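 further: B-score of integrated fluorescence ratio over time as area under calcium response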
Kir21 block – inhibitors of mouse Kir2.1 inward-rectifier potassium channel; 310,000 tested, 0.85% active; B-score at 10 µM; P35561; HEK293-Kir2.1, FluxOR thallium flux fluorescence; active compounds read low;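 active means fluorescence ratio B-score at or below minus 3 SD of library scores, with starting-brightness B-score within 2 SD, cut at about -4.2 in these data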;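 further: channel flux triggered by added potassium and thallium sulfate stimulus; B-score of peak minus minimum fluorescence over baseline after thallium stimulus; more negative B-score means stronger Kir2.1 block with less thallium influx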
TRPC4 act – opens the mouse TRPC4 cation channel | Q9QUQ5 | HEK293 TRPC4beta/mu-opioid, Fluo4 calcium fluorescence; active compounds read high | B-score at 10 µM | 310,000 tested, 0.49% active | AID 2237;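 active means B-score above 5 SD of library B-scores, and initial fluorescence ratio not above library mean plus 5 SD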;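 further: positive B-score marks a calcium rise read as TRPC4 activation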
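Material: HEK293 stable line with TRPC4beta plus mu-opioid receptor; technique: Fluo4 calcium-sensitive dye fluorescence, kinetic, 1 Hz baseline; timing: Fluo4 dye loading 45 min at room temperature, 110 s recording; controls: assay buffer as low control, maximal DAMGO as high control; read-out: integrated baseline-normalised fluorescence ratio, converted to per-well B score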
Numbers without * were called inactive. Sampled rows, rich in hits. Any-hit rate of the full collection: about 2.9%.

How did Cc1ccc(OCC(=O)NNC(=S)NC(=O)c2ccc(Br)o2)c(C)c1 do in these assays?
TRPC6 inhibitor: inactive; TRPC6 activator: inactive; TRPC4 inh: -6*; TRPC4 PAM: 20*; Kir21 block: -0.27; TRPC4 act: 69*

What do the screens show for `CCN(c1ccccc1)S(=O)(=O)c1ccc(C(=O)N(CCCN(C)C)c2nc3cc4c(cc3s2)OCO4)cc1`?
TRPC6 inhibitor: inactive; TRPC6 activator: inactive; TRPC4 inh: inactive; TRPC4 PAM: inactive; Kir21 block: 0.46; TRPC4 act: 168*

Results for C=CCSc1nnc(-c2ccccc2NC(=O)CC)c(=O)[nH]1 ?
TRPC6 inhibitor: inactive; TRPC6 activator: inactive; TRPC4 inh: inactive; TRPC4 PAM: inactive; Kir21 block: 0.62; TRPC4 act: inactive

What do the screens show for `CC(C)(C)c1ccc(C(=O)NC(=S)NNC(=O)COc2ccccc2)cc1`?
TRPC6 inhibitor: inactive; TRPC6 activator: inactive; TRPC4 inh: -6*; TRPC4 PAM: inactive; Kir21 block: 0.96; TRPC4 act: 72*

Results for COCCNC(=O)/C(C#N)=C/c1ccccc1Br ?
TRPC6 inhibitor: inactive; TRPC6 activator: inactive; TRPC4 inh: inactive; TRPC4 PAM: 13*; Kir21 block: -0.29; TRPC4 act: inactive

What do the screens show for `CCc1cc(C(c2cccc(OC)c2)N2CCOCC2)c(NC(=O)c2ccccc2)s1` (configuration not stated)?
TRPC6 inhibitor: inactive; TRPC6 activator: inactive; TRPC4 inh: -6*; TRPC4 PAM: inactive; Kir21 block: 0.01; TRPC4 act: inactive

Results for CCOC(=O)c1ccc(NC(=O)COc2ccccc2CNC2CCCC2)cc1 ?
TRPC6 inhibitor: inactive; TRPC6 activator: inactive; TRPC4 inh: inactive; TRPC4 PAM: inactive; Kir21 block: -1.3; TRPC4 act: inactive

Results for CN(/C(=N\S(=O)(=O)c1ccccc1)c1ccccc1)c1ccc(O)cc1 ?
TRPC6 inhibitor: inactive; TRPC6 activator: inactive; TRPC4 inh: inactive; TRPC4 PAM: inactive; Kir21 block: 1.3; TRPC4 act: inactive

Results for Cc1ccccc1CSCc1nc2ccccc2[nH]1 ?
TRPC6 inhibitor: inactive; TRPC6 activator: inactive; TRPC4 inh: inactive; TRPC4 PAM: inactive; Kir21 block: -0.07; TRPC4 act: inactive

What do the screens show for `Cc1cc(OCC(=O)N2CCCC2)cc(C)c1Cl`?
TRPC6 inhibitor: inactive; TRPC6 activator: inactive; TRPC4 inh: inactive; TRPC4 PAM: inactive; Kir21 block: -0.05; TRPC4 act: 84*

What do the screens show for `CCOC(=O)CN1C(=O)S/C(=C/c2ccc(N3CCCCC3)o2)C1=O`?
TRPC6 inhibitor: inactive; TRPC6 activator: inactive; TRPC4 inh: inactive; TRPC4 PAM: inactive; Kir21 block: 0.4; TRPC4 act: inactive

What do the screens show for `COc1ccc(CCNC(=O)CCSc2nc(-c3ccco3)cc(C(F)(F)F)n2)cc1OC`?
TRPC6 inhibitor: inactive; TRPC6 activator: inactive; TRPC4 inh: inactive; TRPC4 PAM: inactive; Kir21 block: -4.4*; TRPC4 act: inactive

Results for CCOC(=O)c1c(C)nn(-c2ncccc2NC(=O)NC(C)C)c1C ?
TRPC6 inhibitor: inactive; TRPC6 activator: inactive; TRPC4 inh: inactive; TRPC4 PAM: inactive; Kir21 block: 0.33; TRPC4 act: inactive

What do the screens show for `COc1ccc(/C=N/N(Cc2ccccc2)c2ccccc2)cc1O`?
TRPC6 inhibitor: inactive; TRPC6 activator: inactive; TRPC4 inh: inactive; TRPC4 PAM: inactive; Kir21 block: 0.69; TRPC4 act: inactive

What do the screens show for `O=C(COC(=O)CN1C(=O)c2ccccc2C1=O)NC1CCCCC1`?
TRPC6 inhibitor: inactive; TRPC6 activator: inactive; TRPC4 inh: inactive; TRPC4 PAM: inactive; Kir21 block: -1.7; TRPC4 act: inactive

Results for CCOC(=O)c1sc2nc(CC(=O)OC)nc(NCc3ccc(F)cc3)c2c1C ?
TRPC6 inhibitor: inactive; TRPC6 activator: inactive; TRPC4 inh: -9*; TRPC4 PAM: inactive; Kir21 block: 0.38; TRPC4 act: 98*

How did COC(=O)c1ccc(Oc2cc(C)nc(NCc3ccccc3)n2)cc1 do in these assays?
TRPC6 inhibitor: inactive; TRPC6 activator: inactive; TRPC4 inh: inactive; TRPC4 PAM: inactive; Kir21 block: 0.65; TRPC4 act: inactive

How did COc1ccc(-n2nnnc2SCC(=O)NCCc2ccccc2)cc1OC do in these assays?
TRPC6 inhibitor: inactive; TRPC6 activator: inactive; TRPC4 inh: inactive; TRPC4 PAM: inactive; Kir21 block: -1.6; TRPC4 act: inactive

What do the screens show for `Fc1ccc(COc2cccc(CNCc3ccncc3)c2)cc1`?
TRPC6 inhibitor: inactive; TRPC6 activator: inactive; TRPC4 inh: inactive; TRPC4 PAM: inactive; Kir21 block: -0.76; TRPC4 act: inactive

What do the screens show for `O=C(c1cccc(S(=O)(=O)N2CCc3ccccc32)c1)N1CCN(c2ccccn2)CC1`?
TRPC6 inhibitor: inactive; TRPC6 activator: 16*; TRPC4 inh: inactive; TRPC4 PAM: inactive; Kir21 block: -0.08; TRPC4 act: inactive

How did Nn1c(Cc2cccc3ccccc23)nnc1SCc1ccccc1 do in these assays?
TRPC6 inhibitor: inactive; TRPC6 activator: inactive; TRPC4 inh: inactive; TRPC4 PAM: inactive; Kir21 block: -4.6*; TRPC4 act: inactive

Results for Cc1cc(-c2csc3ncnc(N4CCN(C)CC4)c23)cc(C)c1C ?
TRPC6 inhibitor: inactive; TRPC6 activator: inactive; TRPC4 inh: -7*; TRPC4 PAM: inactive; Kir21 block: -1.2; TRPC4 act: inactive

How did CCOC(=O)c1ccccc1NC(=O)CSc1nnc(COc2ccccc2)n1CC do in these assays?
TRPC6 inhibitor: inactive; TRPC6 activator: inactive; TRPC4 inh: inactive; TRPC4 PAM: inactive; Kir21 block: -6.2*; TRPC4 act: inactive

How did CCCn1c(N2CCN(C(=O)/C=C/C(=O)O)CC2)nc2ccccc21 do in these assays?
TRPC6 inhibitor: inactive; TRPC6 activator: inactive; TRPC4 inh: inactive; TRPC4 PAM: inactive; Kir21 block: -1.2; TRPC4 act: 57*

How did Cc1ccc(-c2noc(CCC(=O)NCCN3CCc4ccccc4C3)n2)cc1 do in these assays?
TRPC6 inhibitor: inactive; TRPC6 activator: inactive; TRPC4 inh: inactive; TRPC4 PAM: inactive; Kir21 block: -8.8*; TRPC4 act: inactive

Results for Cc1ccc(C2CC(=O)NC(SCc3ccccc3)=C2C#N)o1 (configuration not stated) ?
TRPC6 inhibitor: inactive; TRPC6 activator: inactive; TRPC4 inh: inactive; TRPC4 PAM: inactive; Kir21 block: -6.9*; TRPC4 act: inactive

Screening results from PubChem BioAssay.
